How the values were obtained:
RAW264.7 cells = test: MTT cell viability, RAW264.7 cells; assay type: cell-based, murine; settings: ≤50 µM
Method in brief: (§1)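 MTT colourimetric viability assay. HEK-Blue hTLR4 cells (high-glucose DMEM, 10% FBS, normocin) seeded at 5 × 10^4/well. RAW264.7 cells seeded at 2 × 10^5/well. Both grown overnight before exposure to test compound.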

TLR4 [1] = test: Cytokine ELISA, LPS-stimulated RAW264.7 cells; assay type: cell-based, murine; settings: n ≥ 3
Method in brief: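 Murine macrophages seeded at 2 × 10^5/well (96-well) or 5 × 10^5/well (24-well) and grown overnight, then treated with test compound and LPS. After 24 h treatment, secreted IFN-β was measured by pre-coated mouse IFN-β ELISA. Mouse IL-6 and mouse TNF-α were measured by ELISA kits.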

TLR4 [2] = test: Western blot, LPS-stimulated RAW264.7 cells; assay type: cell-based, murine; settings: for expression of MAPKs: Supp Fig. 1c (p-ERK, p-JNK, p-p38)
Method in brief: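 Total protein extracted with M-PER reagent and quantified by BCA. Membranes incubated with primary antibodies overnight at 4 °C, washed in PBS/0·1% Tween 20, then HRP-conjugated secondary (1:1000) for 2 h. Bands detected by enhanced chemiluminescence, with β-actin as loading reference.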

HEK-Blue™ hTLR4 cells = test: MTT cell viability, HEK-Blue hTLR4 cells; assay type: cell-based, human; settings: n ≥ 3
Method in brief: as §1

[3] = system: TLR4 (HEK-Blue™ hTLR4 cells); test: SEAP activity assay; assay type: cell-based, human; settings: LPS-stimulated; absorbance at 620 nm; n ≥ 3
Method in brief: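 Seeded at 2 × 10^5/well (24-well) and grown overnight, then treated with a range of test-compound concentrations with or without LPS. Supernatants heat-treated at 65 °C for 10 min. SEAP (NF-κB reporter) detected with HEK-Blue detection medium.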

[4] = system: multiple TLR signalling pathways; settings: ref [44]; cited from earlier work
CIA mice = test: Collagen-induced arthritis; assay type: in vivo, mouse (DBA/1 J); settings: TIP3 10 nmol/g or MTX 2 mg/kg, i.p. daily from day 22
Method in brief: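 Male DBA/1J mice (6–7 weeks, 20–23 g) immunised at tail base with 100 μg chicken type II collagen in an equal volume of complete Freund's adjuvant (day 0), boosted day 20. Groups of n = 7. Test compound (2·5 or 10 nmol/g) or methotrexate (2 mg/kg) in saline given i.p. once daily from day 22. Body weight, paw volume and arthritis index tracked. […] (maximum 16), twice weekly.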

[5] = system: mice with IMQ-induced psoriasis-like disease; test: Histology and immunohistochemistry of back skin, psoriasis model; assay type: in vivo, mouse (C57BL/6); settings: immunohistochemistry
Method in brief: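 Back-skin lesions from imiquimod-treated C57BL/6 mice fixed in 4% paraformaldehyde, paraffin-embedded and sectioned at 7 μm. H&E staining used for epidermal/dermal thickness, measured by microscopy. Immunohistochemistry done with HRP/DAB detection using primary antibodies to CD68, CD4 and IL-17.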

Compound | cell viability (RAW264.7 cells) | LPS-induced TNF-α secretion (TLR4 [1]) | Iκ-Bα degradation (TLR4 [2]) | phosphorylation of p65 subunit of NF-κB (p-p65) (TLR4 [2]) | expression of MAPKs (TLR4 [2]) | also measured
KKWKMRRNQFWIKIQR [CPP, reference compound] | did not affect the cell viability at ≤50 µM | did not have any modulatory effect on TNF-α secretion | neither peptide inhibited Iκ-Bα degradation | neither peptide inhibited Iκ-Bα degradation, phosphorylation of the p65 subunit of NF-κB (p-p65) | neither peptide inhibited Iκ-Bα degradation, phosphorylation of the p65 subunit of NF-κB (p-p65), or the expression of mitogen-activated protein kinase (MAPKs) | –
DYDVCVCH [TIP3 w/o CPP] | did not affect the cell viability at ≤50 µM | did not have any modulatory effect on TNF-α secretion | neither peptide inhibited Iκ-Bα degradation | neither peptide inhibited Iκ-Bα degradation, phosphorylation of the p65 subunit of NF-κB (p-p65) | neither peptide inhibited Iκ-Bα degradation, phosphorylation of the p65 subunit of NF-κB (p-p65), or the expression of mitogen-activated protein kinase (MAPKs) | –
TIPLLS [TIP2] | – | – | – | – | – | cell viability / cytotoxicity (HEK-Blue™ hTLR4 cells; 12·5 to 50 μM): did not show any significant cytotoxicity; cell viability / cytotoxicity (HEK-Blue™ hTLR4 cells; high concentration, 100 μM): slight cytotoxicity; inhibition of LPS-induced SEAP activity (NF-κB) [3]: TIP3, but not TIP2, hampered the LPS-induced SEAP activity; TLR signalling inhibition [4]: TIP1, but not TIP2, abrogates multiple TLR signalling pathways
CN(Cc1cnc2nc(N)nc(N)c2n1)c1ccc(C(=O)N[C@@H](CCC(=O)O)C(=O)O)cc1 [MTX, methotrexate, reference compound] | – | – | – | – | – | loss of body weight (CIA mice): not observed; arthritis index (CIA mice; maximal score 16): significantly decreased; relative paw volume (large paw volume) (CIA mice; plethysmometer): TIP3 (10 nmol/g)- and MTX-injected mice did not; overexpression of CD4 in skin [5]: just as in the MTX-treated group; overexpression of CD68 in skin [5]: just as in the MTX-treated group; overexpression of IL-17 in skin [5]: just as in the MTX-treated group

Source: PMC6997517 (EBioMedicine, 2020)
